Key:
[1] = molecular target: UGT2B15 (Homo sapiens, UniProt P54855); assay: Inhibition of UGT2B15; format: biochemical; conditions: PI-103 1, 10 and 100 μM
In short: (§1)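 Recombinant human UGTs screened with probe substrates: β-estradiol for UGT1A1, propofol for 1A9, and 4-methylumbelliferone for 1A3, 1A6, 1A7, 1A8, 1A10, 2B4, 2B7, 2B10, 2B15 and 2B17. Incubated at 37 °C without (control) or with test compound at 1, 10 or 100 μM. Glucuronide formation measured relative to control; triplicate.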

[2] = molecular target: CYP2E1 (Homo sapiens, UniProt P05181); assay: Inhibition of CYP2E1; format: biochemical
Sequence of CYP2E1 (P05181 whole entry): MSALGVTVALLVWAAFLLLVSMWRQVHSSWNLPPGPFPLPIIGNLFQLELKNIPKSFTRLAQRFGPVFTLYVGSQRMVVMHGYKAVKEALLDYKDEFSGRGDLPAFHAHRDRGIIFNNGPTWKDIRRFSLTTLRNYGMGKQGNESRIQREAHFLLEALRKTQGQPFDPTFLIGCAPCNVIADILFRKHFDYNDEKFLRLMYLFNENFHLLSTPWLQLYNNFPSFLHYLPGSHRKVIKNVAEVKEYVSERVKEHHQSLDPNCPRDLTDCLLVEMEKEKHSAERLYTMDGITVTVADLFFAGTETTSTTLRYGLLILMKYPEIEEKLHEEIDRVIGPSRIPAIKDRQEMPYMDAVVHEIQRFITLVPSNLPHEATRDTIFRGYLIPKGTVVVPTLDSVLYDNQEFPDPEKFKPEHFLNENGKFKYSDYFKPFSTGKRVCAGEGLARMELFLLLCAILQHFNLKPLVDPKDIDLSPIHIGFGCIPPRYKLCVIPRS
In short: (§2)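 Recombinant human CYPs at 0.1 mg mL−1 protein, each with its probe substrate near Km: coumarin 100 μM (2A6), bupropion 100 μM (2B6), paclitaxel 60 μM (2C8), tolbutamide 200 μM (2C9), mephenytoin 100 μM (2C19), chlorzoxazone 200 μM (2E1). Incubated at 37 °C with or without test compound at 1, 10 or 100 μM. UHPLC-TQD-MS read-out; triplicate.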

[3] = molecular target: BCRP (Homo sapiens, UniProt Q9UNQ0); assay: M2 excretion in HeLa1A9 cells after shRNA knock-down of BCRP; format: cell-based
Sequence of BCRP (Q9UNQ0 whole entry): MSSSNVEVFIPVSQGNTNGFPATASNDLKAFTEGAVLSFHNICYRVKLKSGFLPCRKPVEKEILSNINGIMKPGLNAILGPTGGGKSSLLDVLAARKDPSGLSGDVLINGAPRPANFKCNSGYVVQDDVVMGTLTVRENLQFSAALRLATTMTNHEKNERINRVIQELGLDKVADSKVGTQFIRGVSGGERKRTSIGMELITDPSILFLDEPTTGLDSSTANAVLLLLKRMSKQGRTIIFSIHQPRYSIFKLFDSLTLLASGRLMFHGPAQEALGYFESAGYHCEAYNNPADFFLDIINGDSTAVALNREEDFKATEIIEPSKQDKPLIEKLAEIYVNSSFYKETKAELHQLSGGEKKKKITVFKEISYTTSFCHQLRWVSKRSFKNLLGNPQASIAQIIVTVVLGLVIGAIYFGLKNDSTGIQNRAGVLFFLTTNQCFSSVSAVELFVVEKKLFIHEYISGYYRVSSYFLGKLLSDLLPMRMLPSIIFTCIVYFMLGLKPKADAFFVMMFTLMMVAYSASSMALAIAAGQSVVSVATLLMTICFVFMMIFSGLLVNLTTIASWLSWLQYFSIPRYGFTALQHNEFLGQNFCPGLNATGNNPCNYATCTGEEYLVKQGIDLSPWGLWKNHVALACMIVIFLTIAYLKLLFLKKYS
In short: (§3)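 shRNA plasmid against BCRP, MRP1, MRP3 or MRP4 transfected into UGT1A9-expressing HeLa cells, then exposed to 5 μM test compound in HBSS. Medium sampled at 30–120 min with replacement; cells collected at 120 min. UHPLC gave extracellular and intracellular glucuronide, excretion rate, efflux clearance (excretion rate/intracellular concentration) and fraction metabolized (fmet), each compared with control. Triplicate.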

[4] = molecular target: UGT1A6 (Homo sapiens, UniProt P19224); assay: Inhibition of UGT1A6; format: biochemical
Sequence of UGT1A6 (P19224 27-532): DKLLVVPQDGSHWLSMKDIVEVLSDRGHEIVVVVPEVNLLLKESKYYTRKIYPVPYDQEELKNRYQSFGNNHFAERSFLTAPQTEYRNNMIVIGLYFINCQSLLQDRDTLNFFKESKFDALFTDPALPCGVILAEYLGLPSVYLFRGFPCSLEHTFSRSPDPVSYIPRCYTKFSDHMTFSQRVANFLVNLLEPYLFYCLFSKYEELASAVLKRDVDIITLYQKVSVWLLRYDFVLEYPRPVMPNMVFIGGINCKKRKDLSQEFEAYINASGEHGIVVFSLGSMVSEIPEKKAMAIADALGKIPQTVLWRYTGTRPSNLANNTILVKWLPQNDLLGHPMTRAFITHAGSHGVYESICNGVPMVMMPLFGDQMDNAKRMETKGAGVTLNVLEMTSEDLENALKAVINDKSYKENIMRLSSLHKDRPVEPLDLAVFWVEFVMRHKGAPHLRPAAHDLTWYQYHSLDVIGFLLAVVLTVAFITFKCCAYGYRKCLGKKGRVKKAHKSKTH
In short: as §1

[5] = tested on: DNA-PK; conditions: cited from earlier work
[6] = molecular target: UGT1A10 (Homo sapiens, UniProt Q9HAW8); assay: Inhibition of UGT1A10; format: biochemical; conditions: PI-103 1, 10 and 100 μM
Sequence of UGT1A10 (Q9HAW8 26-530): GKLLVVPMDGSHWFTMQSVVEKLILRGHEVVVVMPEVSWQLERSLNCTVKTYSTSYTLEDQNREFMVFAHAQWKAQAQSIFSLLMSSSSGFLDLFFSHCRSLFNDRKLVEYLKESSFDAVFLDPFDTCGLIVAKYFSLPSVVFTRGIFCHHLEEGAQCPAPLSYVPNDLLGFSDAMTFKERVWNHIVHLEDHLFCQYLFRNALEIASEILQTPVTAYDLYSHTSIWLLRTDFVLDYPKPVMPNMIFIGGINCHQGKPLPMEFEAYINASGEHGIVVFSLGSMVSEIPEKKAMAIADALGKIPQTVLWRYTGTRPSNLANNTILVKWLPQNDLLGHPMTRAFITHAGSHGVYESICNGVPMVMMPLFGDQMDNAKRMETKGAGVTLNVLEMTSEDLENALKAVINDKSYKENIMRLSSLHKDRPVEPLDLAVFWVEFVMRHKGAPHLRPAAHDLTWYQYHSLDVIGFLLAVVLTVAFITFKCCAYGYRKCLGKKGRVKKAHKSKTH
In short: as §1

[7] = molecular target: MRP3 (Homo sapiens, UniProt O15438); assay: M2 excretion in HeLa1A9 cells after shRNA knock-down of MRP3; format: cell-based; conditions: MRP3 silenced, p > 0.05
In short: as §3

[8] = tested on: p110γ; conditions: cited from earlier work
[9] = tested on: mice; conditions: cited from earlier work
[10] = molecular target: UGT2B10 (Homo sapiens, UniProt P36537); assay: Inhibition of UGT2B10; format: biochemical; conditions: PI-103 1, 10 and 100 μM
In short: as §1

[11] = molecular target: CYP3A5 (Homo sapiens, UniProt P20815); assay: Inhibition of CYP3A5; format: biochemical; conditions: PI-103 1, 10 and 100 μM
Sequence of CYP3A5 (P20815 whole entry): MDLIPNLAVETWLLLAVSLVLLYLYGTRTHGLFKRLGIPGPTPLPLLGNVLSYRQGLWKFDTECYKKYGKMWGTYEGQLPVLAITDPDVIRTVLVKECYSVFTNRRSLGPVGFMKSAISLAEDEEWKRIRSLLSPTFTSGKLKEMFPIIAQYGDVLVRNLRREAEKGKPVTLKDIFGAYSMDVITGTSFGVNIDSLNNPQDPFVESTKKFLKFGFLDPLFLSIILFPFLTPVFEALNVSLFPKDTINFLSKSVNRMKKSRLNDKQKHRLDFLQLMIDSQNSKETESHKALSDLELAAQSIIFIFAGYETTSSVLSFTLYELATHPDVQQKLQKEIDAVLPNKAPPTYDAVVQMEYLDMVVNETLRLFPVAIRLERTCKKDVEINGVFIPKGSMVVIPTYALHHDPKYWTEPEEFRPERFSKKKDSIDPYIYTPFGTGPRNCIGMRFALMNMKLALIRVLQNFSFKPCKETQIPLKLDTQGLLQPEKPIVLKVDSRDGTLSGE
In short: (§4)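 Recombinant human CYPs at 0.05 mg mL−1 protein, each with its probe substrate near Km: ethoxyresorufin 1 μM (CYP1A1), phenacetin 100 μM (CYP1A2), nifedipine 40 μM (CYP3A4, 3A5). Incubated at 37 °C without (control) or with test compound at 1, 10 and 100 μM. Supernatant analysed by UHPLC-TQD-MS; activity relative to control; triplicate.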

[12] = molecular target: CYP1A1 (Homo sapiens, UniProt P04798); assay: Inhibition of CYP1A1; format: biochemical
Sequence of CYP1A1 (P04798 whole entry): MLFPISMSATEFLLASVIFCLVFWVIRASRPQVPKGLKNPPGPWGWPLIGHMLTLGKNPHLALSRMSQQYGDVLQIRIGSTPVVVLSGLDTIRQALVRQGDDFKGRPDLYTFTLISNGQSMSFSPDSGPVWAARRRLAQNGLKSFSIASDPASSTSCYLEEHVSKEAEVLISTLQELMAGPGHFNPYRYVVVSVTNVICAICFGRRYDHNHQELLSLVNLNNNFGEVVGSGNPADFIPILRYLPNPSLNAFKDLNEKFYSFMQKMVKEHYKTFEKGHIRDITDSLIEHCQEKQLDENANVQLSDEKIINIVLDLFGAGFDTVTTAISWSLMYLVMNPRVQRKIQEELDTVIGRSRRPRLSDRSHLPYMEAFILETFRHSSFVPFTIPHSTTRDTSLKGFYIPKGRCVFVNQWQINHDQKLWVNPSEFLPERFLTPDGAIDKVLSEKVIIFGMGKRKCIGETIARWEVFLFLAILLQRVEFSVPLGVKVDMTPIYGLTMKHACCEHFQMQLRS
In short: as §4

[13] = tested on: p110α; conditions: cited from earlier work
[14] = molecular target: CYP2C19 (Homo sapiens, UniProt P33261); assay: Inhibition of CYP2C19; format: biochemical
Sequence of CYP2C19 (P33261 whole entry): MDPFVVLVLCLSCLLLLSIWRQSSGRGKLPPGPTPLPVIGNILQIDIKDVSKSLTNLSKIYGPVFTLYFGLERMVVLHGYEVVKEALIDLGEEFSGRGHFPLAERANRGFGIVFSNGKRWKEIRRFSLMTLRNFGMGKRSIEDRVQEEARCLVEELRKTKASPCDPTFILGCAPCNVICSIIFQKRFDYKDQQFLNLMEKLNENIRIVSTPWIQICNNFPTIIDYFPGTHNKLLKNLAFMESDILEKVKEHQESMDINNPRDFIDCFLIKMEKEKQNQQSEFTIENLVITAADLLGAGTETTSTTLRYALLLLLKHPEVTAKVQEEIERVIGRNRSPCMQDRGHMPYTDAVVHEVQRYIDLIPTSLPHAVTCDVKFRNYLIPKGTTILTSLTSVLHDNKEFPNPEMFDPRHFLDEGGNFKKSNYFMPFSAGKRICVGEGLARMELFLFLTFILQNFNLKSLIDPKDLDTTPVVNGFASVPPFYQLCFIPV
In short: as §2

[15] = molecular target: UGT1A1 (Homo sapiens, UniProt P22309); assay: Inhibition of UGT1A1; format: biochemical; conditions: PI-103 1, 10 and 100 μM
In short: as §1

[16] = molecular target: UGT1A4 (Homo sapiens, UniProt P22310); assay: Activation of UGT1A4; format: biochemical
Sequence of UGT1A4 (P22310 29-534): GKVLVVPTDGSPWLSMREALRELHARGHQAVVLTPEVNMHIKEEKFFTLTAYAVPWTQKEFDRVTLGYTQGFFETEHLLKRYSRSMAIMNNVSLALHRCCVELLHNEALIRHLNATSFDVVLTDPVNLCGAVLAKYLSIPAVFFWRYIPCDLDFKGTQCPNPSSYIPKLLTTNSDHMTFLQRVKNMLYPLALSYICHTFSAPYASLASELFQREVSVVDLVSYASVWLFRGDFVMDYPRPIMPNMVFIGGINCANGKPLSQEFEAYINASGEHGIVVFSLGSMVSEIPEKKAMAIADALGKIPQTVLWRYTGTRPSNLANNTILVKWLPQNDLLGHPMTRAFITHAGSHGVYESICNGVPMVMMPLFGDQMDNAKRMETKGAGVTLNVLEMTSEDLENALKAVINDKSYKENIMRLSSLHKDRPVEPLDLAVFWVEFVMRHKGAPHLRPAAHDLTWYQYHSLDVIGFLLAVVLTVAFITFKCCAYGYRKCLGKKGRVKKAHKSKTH
In short: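 Recombinant human UGT1A4 with trifluoperazine (TFP) as substrate for N-glucuronidation, at various TFP concentrations with or without test compound. Triplicate. Data fitted to a mechanistic two-site model assuming a reaction site and an allosteric site.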

[17] = tested on: p110δ; conditions: cited from earlier work
[18] = molecular target: T1, CYP2B6 (Homo sapiens, UniProt P20813); assay: Inhibition of CYP2B6; format: biochemical
T1 sequence (P20813 1-491): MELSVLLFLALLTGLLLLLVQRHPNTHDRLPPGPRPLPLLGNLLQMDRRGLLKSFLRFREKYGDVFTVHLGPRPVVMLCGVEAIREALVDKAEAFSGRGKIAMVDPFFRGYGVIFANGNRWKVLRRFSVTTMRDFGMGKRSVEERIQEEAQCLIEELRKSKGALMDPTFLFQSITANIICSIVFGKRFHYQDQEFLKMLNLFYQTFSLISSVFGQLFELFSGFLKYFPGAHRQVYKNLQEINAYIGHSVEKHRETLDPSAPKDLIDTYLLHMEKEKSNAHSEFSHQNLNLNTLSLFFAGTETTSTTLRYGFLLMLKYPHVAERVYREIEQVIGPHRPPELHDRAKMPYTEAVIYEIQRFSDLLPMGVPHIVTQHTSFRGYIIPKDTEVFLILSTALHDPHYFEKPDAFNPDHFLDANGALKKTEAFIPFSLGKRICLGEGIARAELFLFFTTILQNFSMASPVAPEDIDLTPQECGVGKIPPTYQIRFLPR
In short: as §2

[19] = molecular target: MRP1 (Homo sapiens, UniProt P33527); assay: M2 excretion in HeLa1A9 cells after shRNA knock-down of MRP1; format: cell-based; conditions: MRP1 partially silenced
In short: as §3

Sequence of UGT2B15 (P54855 24-530): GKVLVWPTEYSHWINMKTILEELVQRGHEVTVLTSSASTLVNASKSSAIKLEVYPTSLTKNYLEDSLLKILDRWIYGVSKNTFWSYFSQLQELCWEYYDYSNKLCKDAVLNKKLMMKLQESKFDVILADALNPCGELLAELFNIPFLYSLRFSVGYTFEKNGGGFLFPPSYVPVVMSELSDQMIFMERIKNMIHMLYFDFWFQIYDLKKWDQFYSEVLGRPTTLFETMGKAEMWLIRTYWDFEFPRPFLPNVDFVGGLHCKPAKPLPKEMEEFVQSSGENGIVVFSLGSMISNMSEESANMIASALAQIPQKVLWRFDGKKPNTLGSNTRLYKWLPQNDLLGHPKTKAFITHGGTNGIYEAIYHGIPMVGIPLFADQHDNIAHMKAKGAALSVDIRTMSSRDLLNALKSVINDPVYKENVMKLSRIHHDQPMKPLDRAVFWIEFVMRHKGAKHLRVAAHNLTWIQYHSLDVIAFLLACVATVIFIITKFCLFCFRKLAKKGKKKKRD

Oc1cccc(-c2nc(N3CCOCC3)c3oc4ncccc4c3n2)c1 [PI-103]
inhibitory effect [1]: negligible
IC50 [2]: 330 ± 40 nM
Ki [2]: 250 ± 10 nM
residual activity ([2]; CYP2E1, 100 μM PI-103): 13.69 % of the negative control
Type of inhibition ([2]; CYP2E1, chlorzoxazone): Noncompetitive
reduction in fraction of metabolized (fmet) PI-103 [3]: 27.6%
IC50 [4]: 168000 ± 15300 nM
inhibitory effect [6]: negligible
alteration in fmet value of PI-103 [7]: 9.2%
IC50 [8]: 150 nM
toxicity in mice [9]: little toxicity
inhibitory effect [10]: negligible
inhibitory effect [11]: negligible or weak
IC50 [12]: 16800 ± 1760 nM
residual activity ([12]; CYP1A1, 100 μM PI-103): 21.39 % of the negative control
IC50 [14]: 590 ± 60 nM
Ki [14]: 530 ± 30 nM
residual activity ([14]; CYP2C19, 100 μM PI-103): 14.67 % of the negative control
Type of inhibition ([14]; CYP2C19, mephenytoin): Noncompetitive
inhibitory effect [15]: negligible
Ki [16]: 13800 nM
maximal rate change (activation of UGT1A4) ([16]; TFP-N-glucuronidation): 1.6 fold
IC50 [18]: 2250 ± 280 nM
Ki [18]: 640 ± 220 nM
residual activity ([18]; CYP2B6, 100 μM PI-103): 29.70 % of the negative control
Type of inhibition ([18]; CYP2B6, bupropion): Mixed-type
α ([18]; CYP2B6, bupropion, mixed-type model (selected)): 5.09 ± 4.48
reduction in fmet value [19]: 29.2%

Reference: article PMC9050161 (RSC Advances, 2020)
